From PubChem BioAssay
MsrA inh: bovine MsrA enzyme inhibitors, primary screen, biochemical, absorbance, HTS | Methionine sulfoxide reductase A (Bos taurus) | purified bovine MsrA, absorbance read-out | inhibition, % at 15.5 µM | actives 0.75% (n = 360,000); in the data active means inhibition above about 4.5%
procasp3 activ: activators of human procaspase-3 D3A mutant, primary screen, biochemical, absorbance, PC-3 D3A mutant, single concentration | activation, % at 8.5 µM | AID 463141, 2010 | actives 0.11% (n = 330,000) | recombinant procaspase-3 D3A, Ac-DEVD-pNA absorbance 405 nm | Caspase-3 (Homo sapiens), P42574;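 active means activation above the mean of all tested compounds plus 3 SD, cut at about 21% in these data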
Target sequence (P42574 whole entry D9A/D28A/D175A): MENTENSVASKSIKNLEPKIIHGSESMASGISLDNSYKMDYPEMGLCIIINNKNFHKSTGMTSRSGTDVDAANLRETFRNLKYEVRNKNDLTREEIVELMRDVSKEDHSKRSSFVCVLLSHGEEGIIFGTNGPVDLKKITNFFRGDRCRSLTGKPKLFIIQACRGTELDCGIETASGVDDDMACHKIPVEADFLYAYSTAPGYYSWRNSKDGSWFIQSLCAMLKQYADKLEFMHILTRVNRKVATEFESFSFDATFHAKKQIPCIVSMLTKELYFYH
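Test system: Procaspase-3 D3A mutant; medium: Zinc-free HEPES/NaCl buffer with 0.01% Triton X-100 at pH 7.4; reagent: DEVD-pNA substrate; doses: one concentration, 8.5 µM nominal, 0.8% DMSO; times: 1 h preincubation plus 2 h reaction at 25 °C; signal: Epi-absorbance at 405 nm of released p-nitroaniline, 0 and 120 min; replicates: singlicate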
procasp7 counter: procaspase-7 activators, primary screen, counter-screen for procaspase-3 activator project, biochemical, absorbance, HTS, human; AID 463210, 2010; Caspase-7 (Homo sapiens), P55210; actives 0.093% (n = 330,000); recombinant procaspase-7, Ac-DEVD-pNA absorbance 405 nm; D23A/D198A/D206A triple mutant, cannot self-cleave; scale: DMSO 0, 5 µM enzyme 100; activation, % at 8.5 µM;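 active means percent activation above the screen-wide mean plus 3 SD, cut at about 25% in these data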
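Material: Procaspase-7 triple mutant (PC-7 D3A) | Quantity: 2 µM procaspase-7 mutant as dispensed | Reagent: DEVD-pNA substrate | Times: 1 h preincubation, 2 h reaction | Technique: 405 nm absorbance of p-nitroaniline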
MsrA act: bovine MsrA enzyme activators, primary screen, biochemical, absorbance, HTS; Methionine sulfoxide reductase A (Bos taurus); purified bovine MsrA, absorbance read-out; activation, % at 10.6 µM; actives 0.3% (n = 360,000); AID 602163, 2012; in the data active means activation above about 7.5%
proCasp7 act trip: procaspase-7 activators, counter-screen for procaspase-3 activator project, biochemical, absorbance, triplicate, human; shares compounds with procasp3 activ; recombinant procaspase-7, Ac-DEVD-pNA absorbance; asp23/198/206-to-Ala mutant, cannot self-cleave; activation, % at 8.5 µM; 210 tested, under 10 active; AID 488941, 2010;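 active means mean activation above a set limit taken from an earlier procaspase-7 screen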
proCasp3 confirm: activators of human procaspase-3 D3A mutant, confirmation, biochemical, absorbance, PC-3 D3A mutant, triplicate | recombinant PC-3 D3A, Ac-DEVD-pNA absorbance 405 nm; 100% is higher-enzyme control | actives 10% (n = 210) | activation, % at 8.5 µM | shares compounds with procasp3 activ;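 active means mean activation above a set limit carried over from the earlier primary screen, cut at about 22% in these data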
PC3 dual counter: procaspase-3 activators, counter-screen for dual procaspase-3/7 activator project, biochemical, absorbance, PC-3 D3A mutant, human | AID 493114, 2011 | shares compounds with procasp7 counter | activation, % at 8.5 µM | recombinant PC-3 D3A, Ac-DEVD-pNA absorbance 405 nm; aspartates 9, 28, 175 changed to alanine; 100% = enzyme control | 290 tested, under 10 active;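 active means mean percent activation across triplicates above a set limit taken from the earlier primary procaspase-3 screen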
Procasp7 act: activation of procaspase-7 enzyme – biochemical, absorbance, human, dual procaspase-3/-7 activator project, confirmation; shares compounds with procasp7 counter; recombinant procaspase-7, Ac-DEVD-pNA absorbance 405 nm; D23A/D198A/D206A mutant that cannot self-cleave; activation, % at 8.5 µM; 290 tested, under 10 active; AID 493115, 2011;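 active means mean activation above a set limit carried over from the earlier primary screen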
Hits are given with their value. Sampled rows, rich in hits. Any-hit rate of the full collection: about 1.2%.

How did O=C(NCCc1ccccc1Cl)[C@@H]1CCCN1C(=O)[C@H](Cc1cccnc1)NC(=O)N1CCOCC1 do in these assays?
MsrA inh: inactive

What do the screens show for `CC1(C)CC(=O)c2sc(NC(=O)CN3CCOCC3)nc2C1`?
MsrA inh: inactive; procasp3 activ: inactive; procasp7 counter: inactive; MsrA act: inactive

Results for CCN=C1NC(CCc2ccccc2)C(C(=O)OC)=C(C)N1Cc1ccccc1C(F)(F)F (stereo not given) ?
MsrA inh: inactive

What do the screens show for `CCOC(=O)C1=NN(c2ccccc2)C2C(=O)N(c3ccccc3OC)C(=O)C12` (stereo not given)?
MsrA inh: inactive; procasp3 activ: inactive; procasp7 counter: inactive; MsrA act: inactive

How did CCN(C(=O)c1cnc(OC)cc1C(F)(F)F)c1ccc(Cl)cc1 do in these assays?
MsrA inh: inactive; procasp3 activ: 27.1; procasp7 counter: inactive; MsrA act: inactive; proCasp7 act trip: inactive; proCasp3 confirm: inactive

Results for CN(C)CCNC(=O)c1coc(=O)c(Br)c1 ?
MsrA inh: inactive; procasp3 activ: inactive; procasp7 counter: inactive; MsrA act: inactive

Results for Cc1ccc2sc(NC(=O)CSc3nc(C)cc(C)c3C#N)nc2c1 ?
MsrA inh: inactive; procasp3 activ: inactive; procasp7 counter: 42; MsrA act: inactive; PC3 dual counter: inactive; Procasp7 act: inactive

How did COC(=O)C1=C(C)NC(=O)NC1c1ccc(N2CCC(c3ccccc3)=N2)cc1 (stereo not given) do in these assays?
MsrA inh: inactive; procasp3 activ: 85; procasp7 counter: 38; MsrA act: inactive; PC3 dual counter: inactive; Procasp7 act: inactive

What do the screens show for `COc1cc2sc3ccc(C#CC4(O)CCCCC4)cc3c(=O)c2cc1OC`?
MsrA inh: inactive; procasp3 activ: 69.7; procasp7 counter: inactive; MsrA act: inactive; proCasp7 act trip: inactive; proCasp3 confirm: inactive

What do the screens show for `COC(=O)C1=C(C)N(C)C(=NCc2cccc(C(F)(F)F)c2)NC1c1ccccc1` (stereo not given)?
MsrA inh: inactive

What do the screens show for `CC1(C)CC(=O)c2sc(NS(=O)(=O)c3ccccc3)nc2C1`?
MsrA inh: inactive; procasp3 activ: inactive; procasp7 counter: inactive; MsrA act: inactive

Results for COc1cc(/C=C(\CC(=O)O)c2nc3ccccc3s2)cc(OC)c1O ?
MsrA inh: inactive; procasp3 activ: inactive; procasp7 counter: inactive; MsrA act: inactive

What do the screens show for `O=C(N/N=C/c1ccccc1)c1cccc2ccccc12`?
MsrA inh: inactive; procasp3 activ: inactive; procasp7 counter: inactive; MsrA act: inactive

What do the screens show for `O=C1C(Cl)=C(NCC2CCCO2)C(=O)N1c1cccc(Cl)c1Cl` (stereo not given)?
MsrA inh: inactive; procasp3 activ: inactive; procasp7 counter: inactive; MsrA act: inactive

What do the screens show for `OC[C@@H]1[C@@H](c2ccc(Cl)cc2)C(c2ccccc2)=NN1c1ccccc1`?
MsrA inh: inactive; procasp3 activ: 21.8; procasp7 counter: inactive; MsrA act: inactive; proCasp7 act trip: inactive; proCasp3 confirm: inactive

What do the screens show for `Cc1ccc2nc(CSc3nc(C)cc(C)c3C#N)[nH]c2c1`?
MsrA inh: inactive; procasp3 activ: 69.0; procasp7 counter: inactive; MsrA act: inactive; proCasp7 act trip: inactive; proCasp3 confirm: inactive
